Data set [1] is described as follows: Cytotoxicity against mouse RAW264.7 cells at 50 uM after 72 hrs by MTT assay. The following applies: read-out: INH. It is filed as cell-based. (Formazan colour is commonly taken as a measure of viable cells.)
Another data set deals with T1, Pantothenate synthetase (Mycobacterium tuberculosis, UniProt P9WIL5).
T1 sequence (P9WIL5 whole entry): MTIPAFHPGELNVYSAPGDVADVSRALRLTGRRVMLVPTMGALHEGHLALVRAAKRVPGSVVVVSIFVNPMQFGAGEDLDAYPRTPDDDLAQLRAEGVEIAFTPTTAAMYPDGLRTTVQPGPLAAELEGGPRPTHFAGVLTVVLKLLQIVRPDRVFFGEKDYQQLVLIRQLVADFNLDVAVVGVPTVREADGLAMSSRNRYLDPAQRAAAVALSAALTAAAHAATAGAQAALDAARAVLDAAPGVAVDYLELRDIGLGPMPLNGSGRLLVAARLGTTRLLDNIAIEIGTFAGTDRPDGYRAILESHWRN
Briefly: Inhibition of Mycobacterium tuberculosis pantothenate synthetase expressed in Escherichia coli BL21 (DE3). A digest of the protocol: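 panC (Rv3602c) cloned into E. coli BL21(DE3). Coupled assay: reagent mix of NADH, pantoic acid, β-alanine, ATP, phosphoenolpyruvate, MgCl2, myokinase, pyruvate kinase, lactate dehydrogenase; reaction started with PS; A340 read every 12 s for 120 s.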

In data set [2] the test system is Mycobacterium tuberculosis. Briefly: Antimycobacterial activity against Mycobacterium tuberculosis H37Rv ATCC 27294 after 28 days by agar dilution method. The class given is functional. The note with it: H37Rv ATCC 27294, 672 h. A digest of the protocol: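 Agar dilution on Middlebrook 7H11 agar tubes with OADC, drug 50 to 0.78 µg/mL, in duplicate. Inoculum from fresh slants adjusted to 1 mg/mL wet weight in 0.05% Tween 80 saline, diluted 10^-2 (~10^7 cfu/mL); 5 µL spotted. Incubated 37 °C, MIC read after 28 days.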
(In agar dilution, organisms are placed on agar that contains the substance at set levels.)

For data set [3], the target named is T2, Pantothenate synthetase (Mycobacterium tuberculosis) (UniProt P9WIL5).
T2 sequence (whole entry): T1 sequence (P9WIL5 whole entry)
Briefly: Binding affinity to Mycobacterium tuberculosis pantothenate synthetase expressed in Escherichia coli BL21 (DE3) assessed as increase in thermal stability. A digest of the protocol: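 Differential scanning fluorimetry: protein–ligand complexes heated from 25 °C to 95 °C in 0.1 °C steps with SYPRO Orange dye; melting temperature shift relative to native protein recorded.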

Structures are written as SMILES. ≈ marks a conversion by molar mass, not a printed value.

For orientation: IC50 means the concentration at which inhibition is half-maximal. Broadly, the MIC is the smallest concentration in the dilution series that meets the test's criterion for growth inhibition. On to `COc1ccc(S(=O)(=O)N2CCc3c(sc(NC(=O)c4ccc([N+](=O)[O-])s4)c3C(N)=O)C2)cc1`, for which the cytotoxicity at 72 h, 50 µM in data set [1] was determined as 24.5%. For the same compound, half-maximal inhibition against Pantothenate synthetase (IC50) was put at 19 µM. In data set [2], the MIC stood at 23.9 µM (≈ 12.5 µg/mL).

Regarding `NC(=O)c1c(NC(=O)c2ccc([N+](=O)[O-])o2)sc2c1CCN(S(=O)(=O)c1ccc(Br)cc1)C2`, at Pantothenate synthetase, the IC50 was over 25 µM. This compound registered an MIC in data set [2] of 45 µM (≈ 25 µg/mL).

As to `NC(=O)c1c(NC(=O)c2ccc([N+](=O)[O-])s2)sc2c1CCN(C(=O)Nc1ccc(Cl)cc1)C2`, in data set [1], the cytotoxicity at 72 h, 50 µM is 24.4%. At Pantothenate synthetase, this compound had an IC50 of 10.2 µM. For the same compound, it took 12.3 µM (≈ 6.23 µg/mL) to inhibit growth in data set [2] (MIC).

As to `NC(=O)c1c(NC(=O)c2ccc([N+](=O)[O-])s2)sc2c1CCN(C(=S)Nc1ccc(F)cc1)C2`, the cytotoxicity at 72 h, 50 µM in data set [1] was 26.8%. This compound had an IC50 on Pantothenate synthetase of 10.2 µM. The MIC in data set [2] stood at 12.3 µM (≈ 6.24 µg/mL).

Regarding `NC(=O)c1c(NC(=O)c2ccc([N+](=O)[O-])s2)sc2c1CCN(S(=O)(=O)c1ccc(F)cc1)C2`, the cytotoxicity at 72 h, 50 µM in data set [1] is 30.2%. The compound also came in with an IC50 against Pantothenate synthetase of 11.7 µM. For the same compound, the lowest concentration to inhibit growth in data set [2] (MIC) was 12.2 µM (≈ 6.24 µg/mL).

`NC(=O)c1c(NC(=O)c2ccc([N+](=O)[O-])o2)sc2c1CCN(C(=O)Nc1ccc([N+](=O)[O-])cc1)C2`: the cytotoxicity at 72 h, 50 µM in data set [1] is 36.1%. The midpoint of inhibition on Pantothenate synthetase, the IC50, lay at 19.8 µM. Moreover, the MIC in data set [2] stood at 24.9 µM (≈ 12.5 µg/mL).

In turn, `CC(=O)N1CCc2c(sc(NC(=O)c3cccs3)c2C(N)=O)C1` returned an IC50 on Pantothenate synthetase of over 25 µM. The compound further had an MIC in data set [2] of 9.15 µM (≈ 3.2 µg/mL).

Regarding `NC(=O)c1c(NC(=O)c2ccc([N+](=O)[O-])o2)sc2c1CCN(C(=S)Nc1ccc([N+](=O)[O-])cc1)C2`, the cytotoxicity at 72 h, 50 µM in data set [1] stood at 28.2%. Moreover, the midpoint of inhibition at Pantothenate synthetase, the IC50, lay at 18.7 µM. This compound yielded an MIC in data set [2] of 24.2 µM (≈ 12.5 µg/mL).

`NC(=O)c1c(NC(=O)c2ccc([N+](=O)[O-])s2)sc2c1CCN(C(=S)Nc1ccc([N+](=O)[O-])cc1)C2`: in data set [1], the cytotoxicity at 72 h, 50 µM worked out at 28.6%. Besides, it took 9.11 µM to reach half-maximal inhibition at Pantothenate synthetase (IC50). Inhibition of growth in data set [2] (MIC) required 11.7 µM (≈ 6.24 µg/mL).

On to `NC(=O)c1c(NC(=O)c2ccc([N+](=O)[O-])s2)sc2c1CCN(C(=S)Nc1ccc(Cl)cc1)C2`, for which the cytotoxicity at 72 h, 50 µM in data set [1] worked out at 21.4%. For the same compound, the IC50 against Pantothenate synthetase worked out at 6.28 µM. This compound yielded an MIC in data set [2] of 11.9 µM (≈ 6.24 µg/mL).

The compound `NC(=O)c1c(NC(=O)c2ccc([N+](=O)[O-])o2)sc2c1CCN(S(=O)(=O)c1ccc([N+](=O)[O-])cc1)C2` showed an IC50 against Pantothenate synthetase of over 25 µM. The compound further displayed an MIC in data set [2] of 47.9 µM (≈ 25 µg/mL).

In turn, `CC(=O)c1ccc(S(=O)(=O)N2CCc3c(sc(NC(=O)c4ccc([N+](=O)[O-])s4)c3C(N)=O)C2)cc1` displayed an IC50 against Pantothenate synthetase of over 25 µM. Moreover, 46.7 µM (≈ 25 µg/mL) was the least that counted as inhibitory in data set [2] (MIC).

`NC(=O)c1c(NC(=O)c2ccc([N+](=O)[O-])s2)sc2c1CCN(C(=O)NCc1ccccc1)C2`: the cytotoxicity at 72 h, 50 µM in data set [1] was found to be 26.1%. Further, the 50% inhibitory concentration (IC50) on Pantothenate synthetase worked out at 18.2 µM. In addition, in data set [2], inhibition of growth (MIC) required 25.7 µM (≈ 12.5 µg/mL).

For `COc1ccc(NC(=O)N2CCc3c(sc(NC(=O)c4ccc([N+](=O)[O-])s4)c3C(N)=O)C2)cc1`, the cytotoxicity at 72 h, 50 µM in data set [1] stood at 20.9%. Further, the IC50 against Pantothenate synthetase amounted to 14.5 µM. Besides, the MIC in data set [2] came out at 24.9 µM (≈ 12.5 µg/mL).

Turning to `NC(=O)c1c(NC(=O)c2ccc([N+](=O)[O-])o2)sc2c1CCN(C(=S)Nc1ccc(Cl)cc1)C2`, in data set [1], the cytotoxicity at 72 h, 50 µM is 24.7%. This compound also displayed an IC50 on Pantothenate synthetase of 19.2 µM. The compound also yielded an MIC in data set [2] of 24.7 µM (≈ 12.5 µg/mL).

Take `NC(=O)c1c(NC(=O)c2ccc([N+](=O)[O-])o2)sc2c1CCN(S(=O)(=O)c1ccc(F)cc1)C2`: the cytotoxicity at 72 h, 50 µM in data set [1] worked out at 22.1%. Half-maximal inhibition on Pantothenate synthetase (IC50) was put at 17.6 µM. 25.2 µM (≈ 12.5 µg/mL) was the least that counted as inhibitory in data set [2] (MIC).

`NC(=O)c1c(NC(=O)c2ccc([N+](=O)[O-])o2)sc2c1CCN(C(=O)Nc1ccc(Cl)cc1)C2` showed an IC50 on Pantothenate synthetase of over 25 µM. In data set [2], this compound returned an MIC of 51 µM (≈ 25 µg/mL).

Take `NC(=O)c1c(NC(=O)c2ccc([N+](=O)[O-])s2)sc2c1CCN(S(=O)(=O)c1ccc(Br)cc1)C2`: in data set [1], the cytotoxicity at 72 h, 50 µM turned out to be 26.8%. Half-maximal inhibition against Pantothenate synthetase (IC50) required 14.2 µM. This compound yielded an MIC in data set [2] of 21.9 µM (≈ 12.5 µg/mL).

On to `NC(=O)c1c(NC(=O)c2ccc([N+](=O)[O-])s2)sc2c1CCN(S(=O)(=O)c1ccc([N+](=O)[O-])cc1)C2`, for which the Tm in data set [3] came out at 50.4 °C. In addition, in data set [1], the cytotoxicity at 72 h, 50 µM was 29.2%. The midpoint of inhibition on Pantothenate synthetase, the IC50, lay at 5.87 µM. The MIC in data set [2] stood at 9.28 µM (≈ 4.99 µg/mL).

On to `NC(=O)c1c(NC(=O)c2ccc([N+](=O)[O-])o2)sc2c1CCN(C(=S)Nc1ccc(F)cc1)C2`, for which the cytotoxicity at 72 h, 50 µM in data set [1] amounted to 28.1%. The same compound gave a half-maximal inhibitory concentration (IC50) against Pantothenate synthetase of 20.9 µM. This compound also had an MIC in data set [2] of 25.5 µM (≈ 12.5 µg/mL).

In turn, `CC[C@@H](CO)NCCN[C@@H](CC)CO` [ETHAMBUTOL] came in with an IC50 against Pantothenate synthetase of over 25 µM. The MIC in data set [2] came out at 7.64 µM (≈ 1.56 µg/mL).

For `NC(=O)c1c(NC(=O)c2ccc([N+](=O)[O-])s2)sc2c1CCN(C(=O)Nc1ccc([N+](=O)[O-])cc1)C2`, the cytotoxicity at 72 h, 50 µM in data set [1] amounted to 33.6%. In addition, the IC50 against Pantothenate synthetase was found to be 9.68 µM. The MIC in data set [2] stood at 12.1 µM (≈ 6.24 µg/mL).

Consider `COc1ccc(NC(=O)N2CCc3c(sc(NC(=O)c4ccc([N+](=O)[O-])o4)c3C(N)=O)C2)cc1`, for which the IC50 on Pantothenate synthetase was 15.1 µM. Also, the MIC in data set [2] is 53.2 µM (≈ 25.8 µg/mL).

In the case of `NC(=O)c1c(NC(=O)c2ccc([N+](=O)[O-])o2)sc2c1CCN(C(=O)NCc1ccccc1)C2`, the cytotoxicity at 72 h, 50 µM in data set [1] is 24.3%. The compound further registered an IC50 against Pantothenate synthetase of 14.1 µM. For the same compound, the MIC in data set [2] stood at 26.6 µM (≈ 12.5 µg/mL).

Take `COc1ccc(S(=O)(=O)N2CCc3c(sc(NC(=O)c4ccc([N+](=O)[O-])o4)c3C(N)=O)C2)cc1`: the cytotoxicity at 72 h, 50 µM in data set [1] turned out to be 19.4%. The compound also showed an IC50 against Pantothenate synthetase of 20.3 µM. Besides, the MIC in data set [2] stood at 24.6 µM (≈ 12.5 µg/mL).

For `NC(=O)c1c(NC(=O)c2ccc([N+](=O)[O-])s2)sc2c1CCN(C(=S)NCc1ccccc1)C2`, the cytotoxicity at 72 h, 50 µM in data set [1] came to 22.2%. Besides, on Pantothenate synthetase, the IC50 came out at 13.2 µM. Further, the minimum inhibitory concentration (MIC) in data set [2] came to 19.9 µM (≈ 9.99 µg/mL).

Consider `NC(=O)c1c(NC(=O)c2ccc([N+](=O)[O-])o2)sc2c1CCN(C(=S)NCc1ccccc1)C2`, for which the cytotoxicity at 72 h, 50 µM in data set [1] worked out at 18.1%. At Pantothenate synthetase, this compound gave a concentration for half-maximal inhibition (IC50) of 17 µM. Moreover, in data set [2], the MIC worked out at 26.5 µM (≈ 12.9 µg/mL).

`NNC(=O)c1ccncc1` [ISONIAZID] registered an IC50 against Pantothenate synthetase of over 25 µM. Moreover, the lowest concentration to inhibit growth in data set [2] (MIC) was 0.72 µM (≈ 0.0987 µg/mL).

`CC(=O)c1ccc(S(=O)(=O)N2CCc3c(sc(NC(=O)c4ccc([N+](=O)[O-])o4)c3C(N)=O)C2)cc1` returned an IC50 at Pantothenate synthetase of over 25 µM. In data set [2], this compound yielded an MIC of 48.2 µM (≈ 25 µg/mL).
